In publication PMC3600638 (Biomaterials, 2013):
Structures can show the parent of a compound that is named as a salt.

Experiments:
H460 cells [1] = test: In vitro cell viability; format: cell-based, human; settings: 48 h, MTT
How it was run: (§1)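 Cells seeded at 1×10⁴ per well in 96-well plates. A range of test compound concentrations was added at 30% confluence, then 48 h at 37°C. MTT at 0.5 mg/mL final for 4 h at 37°C, formazan dissolved in DMSO, A570 read. Viability expressed as % of untreated cells; IC50 derived; mean ± S.D., n=3.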

BxPC-3 cells [2] = test: In vitro cell viability; format: cell-based, human; settings: 48 h, MTT
How it was run: as §1

H460 cells [3] = test: In vitro caspase-3/7 activation; format: cell-based, human; settings: 1.8 μM, 48 h
How it was run: (§2)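 H460 or BxPC-3 cells grown in RPMI-1640 with 10% FBS at 37°C and 5% CO₂. 2×10⁵ cells per well in 6-well plates, exposed to 1.8 μM test compound for 48 h. Lysed in RIPA buffer with protease inhibitors, protein measured by BCA, and 40 μg protein assayed with a commercial caspase-3/7 activity kit.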

BxPC-3 cells [4] = test: In vitro caspase-3/7 activation; format: cell-based, human; settings: 1.8 μM, 48 h
How it was run: as §2

H460 xenografts [5] = test: In vivo caspase-3/7 activation in tumors; design: species or system nude mice; settings: 3 daily IV injections, 7.5 μmol/Kg, 24 h after last injection
How it was run: (§3)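 Female nude mice, 6–8 weeks old, with s.c. right-flank xenografts (5×10⁶ cells in PBS), n=3. Three daily IV doses of 7.5 μmol/Kg; tumors taken 24 h after the last dose. Tissue homogenised and sonicated in RIPA with protease inhibitors, spun 14,000 rpm for 10 min at 4°C. 40 μg protein (BCA) assayed with a caspase-3/7 kit.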

BxPC-3 xenografts [6] = test: In vivo caspase-3/7 activation in tumors; design: species or system nude mice; settings: 3 daily IV injections, 7.5 μmol/Kg, 24 h after last injection
How it was run: as §3

H460 xenografts [7] = test: Western blot of tumor lysates; format: in vivo, nude mice; settings: 3 daily IV injections
How it was run: (§4)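 Tumors from xenograft-bearing nude mice harvested 24 h after three daily IV injections; RIPA lysates prepared. 40 μg protein per lane on 4–12% SDS-PAGE, transferred to PVDF, blocked 1 h in 5% milk. Mouse monoclonal PARP-1 and rabbit polyclonal cyclin D1 antibodies (1:500) overnight at 4°C. β-actin (1:4000) as loading control; secondaries 1:4000 for 1 h; ECL detection.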

BxPC-3 xenografts [8] = test: Western blot of tumor lysates; format: in vivo, nude mice; settings: 3 daily IV injections
How it was run: as §4

H460 subcutaneous tumors = test: Tumor growth inhibition study; format: in vivo, nude mice; settings: H460 xenograft, 4 IV injections every other day, 7.5 μmol/Kg
How it was run: (§5)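 Female nude mice, 6–8 weeks old, inoculated s.c. with 5×10⁶ cells. Dosing began day 12 at 150–200 mm³ tumor volume, mice randomised into 6 groups (n=5). IV injections every other day ×4 at 7.5 μmol/Kg. Calipers every other day, V = 0.5×W²×L; body weight recorded every other day; mice euthanised when a tumor reached 20 mm.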

[9] = test system: BxPC-3 subcutaneous tumors; test: Tumor growth inhibition study; format: in vivo, nude mice; settings: BxPC-3 xenograft, 4 IV injections every other day, 7.5 μmol/Kg
How it was run: as §5

H460 cells [10] = test: In vitro cellular uptake of NBD-labeled LCPs; format: cell-based, human; settings: pre-incubation with 50 μM haloperidol for 1 h
Pharmacokinetic profile = format: in vivo, nude mice; settings: IV bolus, H460 xenograft model
How it was run: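 Nanoparticles co-loaded with trace ³H-CTP as a marker of entrapped drug, given as an IV bolus to nude mice bearing H460 tumors. 30 μL blood drawn from the orbital venous plexus at 20 min, 1, 2, 4, 8 and 24 h, bleached with 30% H₂O₂ and counted by liquid scintillation. %ID in blood calculated with the initial value set at 100%; PK parameters from a non-compartmental fit.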

SMILES	cell viability (H460 cells [1])	cell viability (BxPC-3 cells [2])	in vitro caspase-3/7 activity (H460 cells [3])	in vitro caspase-3/7 activity (BxPC-3 cells [4])	caspase-3/7 activity in tumors (H460 xenografts [5])	caspase-3/7 activity in tumors (BxPC-3 xenografts [6])	cleaved PARP in tumors (H460 xenografts [7])	cleaved PARP in tumors (BxPC-3 xenografts [8])	tumor growth inhibition (H460 subcutaneous tumors)	tumor growth inhibition [9]	effect on cellular uptake of AA-modified LCP (H460 cells [10])	AUMC (Pharmacokinetic profile)
Nc1ccn([C@@H]2O[C@H](CO)[C@@H](O)C2(F)F)c(=O)n1 [Gem, 2′, 2′-difluoro 2′-deoxycytidine]	decreased the cell viability	decreased the cell viability	significantly higher than the control	significantly higher than the control	did not elicit caspase activity in vivo	did not elicit caspase activity in vivo	did not induce PARP elevation	did not induce PARP elevation	limited therapeutic effects	limited therapeutic effects		
O=C(CCCN1CCC(O)(c2ccc(Cl)cc2)CC1)c1ccc(F)cc1 [haloperidol]											significantly reduced the cellular uptake of AA-modified LCP	
Nc1ccn([C@@H]2O[C@H](COP(=O)(O)OP(=O)(O)OP(=O)(O)O)[C@@H](O)C2(F)F)c(=O)n1 [GTP, Gemcitabine triphosphate tris(triethylammonium) salt]	decreased the cell viability	decreased the cell viability	significantly higher than the control	significantly higher than the control	did not elicit caspase activity in vivo	did not elicit caspase activity in vivo	did not induce PARP elevation	did not induce PARP elevation	limited therapeutic effects	limited therapeutic effects		25.34 h^2·%
